Experimental data gathered from unrelated publications.
Target: Mitogen-activated protein kinase kinase kinase 15 (MAP3K15, Homo sapiens, UniProt Q6ZN16)
Sequence (Q6ZN16 1-1313, as in one of the studies): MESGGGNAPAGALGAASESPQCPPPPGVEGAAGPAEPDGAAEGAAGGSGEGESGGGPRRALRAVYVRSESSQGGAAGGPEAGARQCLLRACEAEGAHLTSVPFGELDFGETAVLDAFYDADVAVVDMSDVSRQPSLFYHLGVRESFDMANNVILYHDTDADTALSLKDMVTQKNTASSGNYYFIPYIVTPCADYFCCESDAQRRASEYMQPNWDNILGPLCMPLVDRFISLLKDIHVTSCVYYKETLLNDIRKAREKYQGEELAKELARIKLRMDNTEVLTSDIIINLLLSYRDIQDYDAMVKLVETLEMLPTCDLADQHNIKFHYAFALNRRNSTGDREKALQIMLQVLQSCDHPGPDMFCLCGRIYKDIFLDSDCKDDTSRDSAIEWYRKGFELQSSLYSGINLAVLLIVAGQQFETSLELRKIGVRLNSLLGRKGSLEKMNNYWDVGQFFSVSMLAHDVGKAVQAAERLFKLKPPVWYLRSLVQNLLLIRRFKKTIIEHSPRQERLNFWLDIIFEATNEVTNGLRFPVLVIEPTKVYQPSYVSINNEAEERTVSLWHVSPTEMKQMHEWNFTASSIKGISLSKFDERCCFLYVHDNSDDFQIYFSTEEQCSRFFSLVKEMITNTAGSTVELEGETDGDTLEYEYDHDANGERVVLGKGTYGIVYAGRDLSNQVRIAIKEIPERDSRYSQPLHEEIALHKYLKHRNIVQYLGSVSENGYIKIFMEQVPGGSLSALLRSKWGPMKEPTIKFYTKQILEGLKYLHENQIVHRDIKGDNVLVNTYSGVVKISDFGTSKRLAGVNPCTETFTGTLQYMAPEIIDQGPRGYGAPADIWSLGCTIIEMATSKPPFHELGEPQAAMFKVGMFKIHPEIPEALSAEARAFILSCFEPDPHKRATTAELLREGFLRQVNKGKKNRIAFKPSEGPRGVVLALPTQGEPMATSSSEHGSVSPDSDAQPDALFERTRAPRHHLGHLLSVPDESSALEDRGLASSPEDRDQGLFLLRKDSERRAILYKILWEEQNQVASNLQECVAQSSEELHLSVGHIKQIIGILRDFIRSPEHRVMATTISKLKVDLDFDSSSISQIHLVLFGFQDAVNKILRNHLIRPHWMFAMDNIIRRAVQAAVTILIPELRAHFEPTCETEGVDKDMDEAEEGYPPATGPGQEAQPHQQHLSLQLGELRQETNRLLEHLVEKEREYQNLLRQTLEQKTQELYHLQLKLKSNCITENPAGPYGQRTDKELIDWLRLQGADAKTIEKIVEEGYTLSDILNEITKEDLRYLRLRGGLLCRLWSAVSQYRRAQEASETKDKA

| Compound | read-out | method | concentration | remaining binding [%] |
| --- | --- | --- | --- | --- |
| Nc1cnc(N2CCc3cc(S(=O)(=O)Nc4c(F)cc(Cl)cc4F)cc(N4CCCC4=O)c32)nc1 | cell-free assay | competition with immobilised ligand | 1 µM | 100 |
| Cc1cnn2ncc(-c3ccnc(N(C)C)n3)c2c1 | binding |  | 1 µM | 100 |
| COc1ncc2cc3ccccc3nc2c1C#N | cell-free assay | competition with immobilised ligand | 5 µM | 95 |
| CN(C)c1nccc(-c2cnc3ncccn23)n1 | binding |  | 1 µM | 100 |
| O=C(c1ccc(Nc2ncc(Cl)c(-c3cc4ccccc4s3)n2)cc1)N1CCC(N2CCCC2)CC1 | binding | competition with immobilised ligand | 1 µM | 55 |
| F[C@@H]1CCN(c2nccc(-c3cnn4ncccc34)n2)C1 | binding |  | 1 µM | 100 |
| O=C(NCC1CCOCC1)c1n[nH]cc1NC(=O)c1c(F)cccc1F | binding | competition with immobilised ligand | 1 µM | 72 |
| CN(C)C(=O)Cn1cc(-c2nc([C@@](C)(c3ccc(-c4cnc(N)nc4)cc3)C3CC3)no2)cn1 | cell-free assay | competition with immobilised ligand | 1 µM | 99 |
| N[C@H]1CCN(c2nccc(-c3cnn4ncccc34)n2)C1 | binding |  | 1 µM | 83 |
| CNC(=O)[C@@H]1CC[C@@H](n2c(-c3ccc4cnccc4c3)nc3ccc(C(=O)NCc4cccc(C(N)=O)c4)cc32)C1 | binding | competition with immobilised ligand | 1 µM | 99 |
| CN(C)c1nccc(-c2cnn3ncccc23)n1 | binding |  | 1 µM | 91 |
| O=C(NCCCN1CCOCC1)c1ccc(Nc2ncc(Cl)c(-c3ccc(Cl)s3)n2)cc1 | binding | competition with immobilised ligand | 1 µM | 68 |
| COc1cnc(Nc2cccc(S(N)(=O)=O)c2)nc1N1CCN(c2ccccc2)C(=O)C1 | binding | competition with immobilised ligand | 1 µM | 69 |
| CCCOc1ccc([C@@H]2[C@@H](C(=O)O)[C@H](c3ccc4c(c3)OCO4)CN2CC(=O)Nc2c(CC)cccc2CC)cc1 | cell-free assay | competition with immobilised ligand | 1 µM | 99 |
| c1cncc(-c2cccc(Nc3nccc(NC4CCCCC4)n3)c2)c1 | binding | competition with immobilised ligand | 10 µM | 77 |
| O=C(O)c1cc(-c2ccc(C3CCNCC3)cc2)c2ccc(-c3ccc(C(F)(F)F)cc3)cc2c1 | cell-free assay | competition with immobilised ligand | 1 µM | 99 |
| CN(c1nccc(-c2cnn3ncccc23)n1)C1CC1 | binding |  | 1 µM | 100 |
| C[C@@]1(Cc2ccc(C#N)cc2)C(=O)N(c2cc(Cl)cc(Cl)c2)c2ncc(C(=O)NC3(c4nc(C5CCC5)no4)CC3)n21 | cell-free assay | competition with immobilised ligand | 1 µM | 81 |
| O=C(NCCCN1CCOCC1)c1ccc(Nc2nccc(-c3cc4ccccc4s3)n2)cc1 | binding | competition with immobilised ligand | 1 µM | 56 |
| CCCCN(CCCC)C(=O)CN1C[C@@H](c2cc(OC)c3c(c2)OCO3)[C@H](C(=O)O)[C@H]1CC(C)(C)CCC | cell-free assay | competition with immobilised ligand | 1 µM | 99 |
| C=CC(=O)N1CCC(C(=O)NCC(=O)N2CCN(c3nc(-c4cnc(N)nc4C(F)F)nc(N4CCOCC4)n3)CC2)CC1 | binding | competition with immobilised ligand | 1 µM | 100 |
